According to ChEMBL document CHEMBL1144547, “Synthesis, antimalarial, antileishmanial, antimicrobial, cytotoxicity, and methemoglobin (MetHB) formation activities of new 8-quinolinamines” (Bioorg Med Chem, 2007):
Values after ≈ are worked out from the molar mass of the structure shown. Active and inactive are the calls of the source. The calls are words filed in the database; no cut-off is given here.

Columns and labels:
[1] = test system: Leishmania donovani; assay: Antileishmanial activity against Leishmania donovani promastigotes by Alamar blue assay; type: functional, organism-based
[2] = test system: Candida albicans; assay: Antifungal activity against Candida albicans ATCC 90028 after 18 to 24 hrs; type: functional, organism-based
[3] = test system: Nakaseomyces glabratus; assay: Antifungal activity against Candida glabrata ATCC 90030 after 18 to 24 hrs; type: functional, organism-based
[4] = test system: Pichia kudriavzevii; assay: Antifungal activity against Candida krusei ATCC 6258 after 18 to 24 hrs; type: functional, organism-based
[5] = test system: Cryptococcus neoformans; assay: Antifungal activity against Cryptococcus neoformans ATCC 90113 after 68 to 72 hrs; type: functional, organism-based
[6] = test system: Plasmodium falciparum; assay: Antimalarial activity against chloroquine-sensitive Plasmodium falciparum D6; type: functional, organism-based
[7] = test system: Plasmodium falciparum; assay: Antimalarial activity against chloroquine-resistant Plasmodium falciparum W2; type: functional, organism-based
[8] = Selectivity index, Ratio of IC50 in Vero cells to IC50 in chloroquine-sensitive Plasmodium falciparum D6; type: functional
[9] = Selectivity index, Ratio of IC50 in Vero cells to IC50 in chloroquine-resistant Plasmodium falciparum W2; type: functional
[10] = test system: Vero; assay: Cytotoxicity against Vero cells upto 23.8 ng/ml by neutral red assay; type: cell-based; conditions: chlorocebus sabaeus, in the assay text read “23.8 µg/ml” for “23.8 ng/ml”
Outline: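 Vero monkey kidney fibroblasts (ATCC), neutral red uptake read-out; compounds tested up to a highest concentration of 23.8 µg/mL.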

[11] = Methemoglobin toxicity in human erythrocytes incubated with mouse liver microsomes assessed as MetHb formation at 20 ug/mL by biotransformation linked assay; set-up: species or system Erythrocyte, Microsome
Outline: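 Compound at 20 µg/mL co-incubated 1 h at 37 °C, shaking, with mouse liver microsomes (500 µg protein), human erythrocytes (50% hematocrit suspension), NADPH-regenerating system, KCl, in 100 mM potassium phosphate pH 7.4; cells pelleted, lysed in Triton X-100 phosphate buffer pH 7.8; MetHb relative to total Hb by Evelyn–Malloy spectrophotometry; % versus vehicle control.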

[12] = test system: Plasmodium berghei; assay: Antimalarial activity as parasite elimination against Plasmodium berghei in mice (Mus musculus) at 100 mg/kg/day peroral dose over 4 days; type: functional, organism-based
Outline: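 Mice, 6 per group, infected with drug-sensitive P. berghei; oral dosing on days 0–3 post infection (×4); vehicle-only and chloroquine 10 mg/kg/day×4 oral controls. Curative means no parasites and survival to day D+60; suppressive means negative parasitaemia to D+7.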

[13] = test system: Candida albicans; assay: Antifungal activity against Candida albicans ATCC 90028 at 20 ug/mL after 18 to 24 hrs; type: functional, organism-based

`C[C@@H]1[C@H](O)[C@@H](C)/C=C/C=C/C=C/C=C/C=C/C=C/C=C/[C@H](O[C@@H]2O[C@H](C)[C@@H](O)[C@H](N)[C@@H]2O)C[C@@H]2O[C@](O)(C[C@@H](O)C[C@@H](O)[C@H](O)CC[C@@H](O)C[C@@H](O)CC(=O)O[C@H]1C)C[C@H](O)[C@H]2C(=O)O` [AMPHOTERICIN B] gave an IC90 [1] of 0.35 µg/mL (≈ 0.379 µM), an IC50 [2] of 0.25 µg/mL (≈ 0.271 µM) and an IC50 [3] of 0.07 µg/mL (≈ 0.0758 µM). It also gave an MFC [3] of 0.625 µg/mL (≈ 0.676 µM), an MIC [3] of 0.31 µg/mL (≈ 0.335 µM) and an IC50 [4] of 0.6 µg/mL (≈ 0.649 µM). For the same molecule, the IC50 [5] was 0.75 µg/mL (≈ 0.812 µM) and the MFC [5] was 1.5 µg/mL (≈ 1.62 µM).
Molecule `C[C@@H]1CC[C@H]2[C@@H](C)C(=O)O[C@@H]3O[C@@]4(C)CC[C@@H]1[C@]32OO4` [ARTEMISININ] has an IC50 [6] of 0.0152 µg/mL (≈ 0.0538 µM), an IC50 [7] of 9 ng/mL (≈ 0.0319 µM) and a Selectivity index [8] of 1565. It also gave a Selectivity index [9] of 2644.
Molecule `N=C(N)c1ccc(OCCCCCOc2ccc(C(=N)N)cc2)cc1` [PENTAMIDINE] has an IC50 [1] of 1 µg/mL (≈ 2.94 µM) and an IC90 [1] of 3.8 µg/mL (≈ 11.2 µM).
In the case of `COc1cc(NC(C)CCCN)c2ncccc2c1` (stereo not given) [PRIMAQUINE], the Activity [10] was “Non-toxic”, the Activity [11] was 47.9% and the Activity [12] was “inactive”. For the same molecule, the Activity [1] was “inactive”, the IC50 [1] was 19.9 µg/mL (≈ 76.7 µM) and the Activity [13] was “inactive”.
